Results: ChEMBL document CHEMBL5329223, “Newly synthesized 6-substituted piperazine/phenyl-9-cyclopentyl containing purine nucleobase analogs act as potent anticancer agents and induce apoptosis via inhibiting Src in hepatocellular carcinoma cells” (RSC Med Chem, 2023)
Calls of active or inactive are those of the source. No cut-off for these calls is given here.

What was measured:
Huh-7 [1] = assay: Cytotoxicity against human Huh-7 cells assessed as cell growth inhibition incubated for 72 hrs by SRB assay; format: functional, cell-based; details: for IC50: Huh-7, 72 h
In short: (§1)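 Cells seeded at 1000–3000 per well, treated after 24 h with 2.5–40 μM (40, 20, 10, 5, 2.5 μM) for 72 h, in duplicate or triplicate; DMSO negative control. Fixed with 10% TCA 1 h at 4 °C, stained with 0.4% SRB in 1% acetic acid, dye solubilized in 10 mM TBS, A515 read; OD normalized to DMSO control, IC50 from growth-inhibition curves.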

HCT-116 = assay: Cytotoxicity against human HCT-116 cells assessed as cell growth inhibition incubated for 72 hrs by SRB assay; format: functional, cell-based; details: for IC50: HCT-116, 72 h; in short: as §1
MCF7 = assay: Cytotoxicity against human MCF7 cells assessed as cell growth inhibition incubated for 72 hrs by SRB assay; format: functional, cell-based; details: for IC50: MCF7, 72 h; in short: as §1
HepG2 = assay: Cytotoxicity against human HepG2 cells assessed as cell growth inhibition incubated for 72 hrs by SRB assay; format: functional, cell-based; details: HepG2, 72 h; in short: as §1
Hep 3B2 = assay: Cytotoxicity against human Hep3B cells assessed as cell growth inhibition incubated for 72 hrs by SRB assay; format: functional, cell-based; in short: as §1
PLC = assay: Cytotoxicity against human PLC cells assessed as cell growth inhibition incubated for 72 hrs by SRB assay; format: functional, cell-based; in short: as §1
Mahlavu [2] = assay: Cytotoxicity against human Mahlavu cells assessed as cell growth inhibition incubated for 72 hrs by SRB assay; format: functional, cell-based; in short: as §1
[3] = Cytotoxicity against human FOCUS cells assessed as cell growth inhibition incubated for 72 hrs by SRB assay; format: functional, cell-based; in short: as §1
SNU-475 = assay: Cytotoxicity against human SNU-475 cells assessed as cell growth inhibition incubated for 72 hrs by SRB assay; format: functional, cell-based; details: SNU-475, 72 h; in short: as §1
SNU-182 = assay: Cytotoxicity against human SNU-182 cells assessed as cell growth inhibition incubated for 72 hrs by SRB assay; format: functional, cell-based; details: SNU-182, 72 h; in short: as §1
SNU-387 = assay: Cytotoxicity against human SNU-387 cells assessed as cell growth inhibition incubated for 72 hrs by SRB assay; format: functional, cell-based; details: SNU-387, 72 h; in short: as §1
SNU-398 = assay: Cytotoxicity against human SNU-398 cells assessed as cell growth inhibition incubated for 72 hrs by SRB assay; format: functional, cell-based; details: SNU-398, 72 h; in short: as §1
SNU-423 = assay: Cytotoxicity against human SNU-423 cells assessed as cell growth inhibition incubated for 72 hrs by SRB assay; format: functional, cell-based; details: SNU-423, 72 h; in short: as §1
SNU-449 = assay: Cytotoxicity against human SNU-449 cells assessed as cell growth inhibition incubated for 72 hrs by SRB assay; format: functional, cell-based; details: SNU-449, 72 h; in short: as §1
Huh-7 [4] = assay: Upregulation of intracellular ATP level in human Huh-7 cells at 5 uM incubated for 72 hrs by Kinase Glo assay; format: functional, cell-based
In short: (§2)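 Huh7 and Mahlavu cells grown 24 h, then treated with 5 μM for 72 h. Lysates protein-normalized by Bradford; ATP read by Kinase-Glo Plus luminescence per kit protocol. Staurosporine positive control, DMSO negative control.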

Mahlavu [5] = assay: Upregulation of intracellular ATP level in human Mahlavu cells at 5 uM incubated for 72 hrs by Kinase Glo assay; format: functional, cell-based; in short: as §2
Huh-7 [6] = assay: Cytotoxicity against human Huh-7 cells assessed as cell growth inhibition at 0.625 to 5 uM measured upto 72 hrs by RT-CES analysis; format: functional, cell-based; details: dose 0.625-5 µM
In short: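 Huh7 cells, 2000 per well, treated 24 h after seeding alongside DMSO control; cell index from impedance recorded every 30 min; plots for each concentration normalized to DMSO-treated cells.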

Huh-7 [7] = assay: Induction of morphological changes in human Huh-7 cells assessed as horseshoe-like condensed nuclei at 5 uM incubated for 72 hrs by Hoechst 33258 dye based microscopy; format: functional, cell-based
In short: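 Huh7 cells on coverslips (50 000 per well) given 5 μM or DMSO 24 h after seeding for 72 h; permeabilized with ice-cold methanol 10 min, Hoechst 33258 stain 5 min in the dark, imaged by fluorescence microscopy with 40× objective.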

Huh-7 [8] = assay: Induction of cell cycle arrest in human Huh-7 cells assessed as increase in accumulation of cells at subG1 phase at 5 uM incubated for 72 hrs by PI staining based flow cytometry; format: functional
In short: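 Huh7 and Mahlavu cells serum-starved 24 h to synchronize, then given 5 μM or DMSO in fresh growth medium for 72 h. Trypsinized, fixed in ice-cold 70% ethanol at least 3 h at −20 °C, PI-stained with a cell cycle kit, analyzed by flow cytometry for SubG1.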

Huh-7 [9] = assay: Induction of apoptosis in human Huh-7 cells assessed as increase in PARP-1 cleavage at 5 uM incubated for 72 hrs by Western blot analysis; format: functional, cell-based
In short: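 Huh7 cells (300 000 per dish) treated 24 h after seeding with 5 μM or DMSO for 72 h. Immunoblot for PARP-1, phospho-Src Tyr416, Src, Rb, phospho-Rb Ser807/811, Cdk2; calnexin and actin as loading controls.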

In the case of Clc1ccc(-c2ncnc3c2ncn3C2CCCC2)cc1, the IC50 (Huh-7 [1]) is reported as 15.6 µM, the “growth inhibition (GI)” value (HCT-116) is reported as “inactive” and the “growth inhibition (GI)” value (MCF7) is reported as “inactive”.
Compound Clc1ccc(N2CCN(c3ncnc4c3ncn4C3CCCC3)CC2)cc1Cl has an IC50 (Huh-7 [1]) of 0.04 µM, an IC50 (HCT-116) of 0.04 µM and an IC50 (MCF7) of 0.16 µM. The IC50 (HepG2) was 0.02 µM, the IC50 (Hep 3B2) was 0.03 µM and the IC50 (PLC) was 7 µM. It also gave an IC50 (Mahlavu [2]) of 0.1 µM, an IC50 [3] of 0.5 µM and an IC50 (SNU-475) of 2.5 µM. For the same compound, the IC50 (SNU-182) was 65 µM, the IC50 (SNU-387) was 20 µM and the IC50 (SNU-398) was 0.2 µM. It also gave an IC50 (SNU-423) of 9.9 µM and an IC50 (SNU-449) of under 0.1 µM.
Compound O=S(=O)(c1ccc(C(F)(F)F)cc1)N1CCN(c2ncnc3c2ncn3C2CCCC2)CC1 has an IC50 (Huh-7 [1]) of 12.3 µM, an IC50 (HCT-116) of 32.4 µM and an IC50 (MCF7) of 12.7 µM.
O=S(=O)(c1ccccc1)N1CCN(c2ncnc3c2ncn3C2CCCC2)CC1 gave an IC50 (Huh-7 [1]) of 13.1 µM, an IC50 (HCT-116) of 12 µM and an IC50 (MCF7) of 11.2 µM.
With CN[C@@H]1C[C@H]2O[C@@](C)([C@@H]1OC)n1c3ccccc3c3c4c(c5c6ccccc6n2c5c31)C(=O)NC4 the Activity (Huh-7 [4]) was “inactive” and the Activity (Mahlavu [5]) was “inactive”.
For Cc1ccc(N2CCN(c3ncnc4c3ncn4C3CCCC3)CC2)cc1, the IC50 (Huh-7 [1]) was 1.4 µM, the IC50 (HCT-116) was 1.9 µM and the IC50 (MCF7) was 6.4 µM. For the same compound, the IC50 (HepG2) was 0.9 µM, the IC50 (Hep 3B2) was 3.1 µM and the IC50 (PLC) was 20.7 µM. It also gave an IC50 (Mahlavu [2]) of 4.2 µM, an IC50 [3] of 5 µM and an IC50 (SNU-475) of 17.7 µM. It also gave an IC50 (SNU-182) of 61 µM, an IC50 (SNU-387) of 88 µM and an IC50 (SNU-398) of 1.9 µM. For the same compound, the IC50 (SNU-423) was 17.5 µM and the IC50 (SNU-449) was 17 µM.
In the case of O=S(=O)(c1ccc(F)cc1)N1CCN(c2ncnc3c2ncn3C2CCCC2)CC1, the IC50 (Huh-7 [1]) is reported as 9 µM, the IC50 (HCT-116) is reported as 12 µM and the IC50 (MCF7) is reported as 5.2 µM. The IC50 (HepG2) was 4.8 µM, the IC50 (Hep 3B2) was 6.1 µM and the IC50 (PLC) was 15.4 µM. For the same compound, the IC50 (Mahlavu [2]) was 11.4 µM, the IC50 [3] was 12.6 µM and the IC50 (SNU-475) was 21.6 µM. For the same compound, the IC50 (SNU-182) was 47.9 µM, the IC50 (SNU-387) was 11.1 µM and the IC50 (SNU-398) was 8 µM. For the same compound, the IC50 (SNU-423) was 9.5 µM and the IC50 (SNU-449) was 16.3 µM.
For Brc1ccc(-c2ncnc3c2ncn3C2CCCC2)cc1, the IC50 (Huh-7 [1]) was 16 µM, the inhibition (HCT-116) was “inactive” and the IC50 (MCF7) was 56.1 µM.
For FC(F)(F)c1ccc(-c2ncnc3c2ncn3C2CCCC2)cc1, the IC50 (Huh-7 [1]) was 29.8 µM, the IC50 (HCT-116) was 6 µM and the IC50 (MCF7) was 20.3 µM.
With Nc1nc(F)nc2c1ncn2[C@@H]1O[C@H](CO)[C@@H](O)[C@@H]1O [FLUDARABINE] the IC50 (Huh-7 [1]) was 24.4 µM, the IC50 (HCT-116) was 8.3 µM and the IC50 (HepG2) was 17 µM. It also gave an IC50 (Hep 3B2) of 27.8 µM, an IC50 (PLC) of 41.7 µM and an IC50 (Mahlavu [2]) of 14.2 µM. For the same compound, the IC50 [3] was 13.7 µM, the IC50 (SNU-475) was 41.5 µM and the IC50 (SNU-182) was 37.2 µM. The IC50 (SNU-387) was 33.8 µM, the IC50 (SNU-398) was 0.2 µM and the IC50 (SNU-423) was 32.6 µM. For the same compound, the IC50 (SNU-449) was 25.1 µM.
Fc1ccc(-c2ncnc3c2ncn3C2CCCC2)cc1 gave an IC50 (Huh-7 [1]) of 6.7 µM, an IC50 (HCT-116) of 6.1 µM and an IC50 (MCF7) of 15.6 µM.
With COc1ccc(N2CCN(c3ncnc4c3ncn4C3CCCC3)CC2)cc1 the IC50 (Huh-7 [1]) was 1.3 µM, the IC50 (HCT-116) was 5 µM and the IC50 (MCF7) was 1 µM. It also gave an IC50 (HepG2) of 0.3 µM, an IC50 (Hep 3B2) of 0.3 µM and an IC50 (PLC) of 9.3 µM. For the same compound, the IC50 (Mahlavu [2]) was 0.6 µM, the IC50 [3] was 2.6 µM and the IC50 (SNU-475) was 13 µM. It also gave an IC50 (SNU-182) of 13 µM, an IC50 (SNU-387) of 38 µM and an IC50 (SNU-398) of 0.3 µM. For the same compound, the IC50 (SNU-423) was 15 µM, the IC50 (SNU-449) was 2 µM and the “growth inhibition (GI)” value (Huh-7 [6]) was “Active”. The Activity (Huh-7 [7]) was “Active”, the Activity (Huh-7 [8]) was “Active” and the Activity (Huh-7 [9]) was “Active”. For the same compound, the Activity (Huh-7 [4]) was “inactive” and the Activity (Mahlavu [5]) was “inactive”.
In the case of OC[C@H]1O[C@@H](n2cnc3c2N=CNC[C@H]3O)C[C@@H]1O, the “growth inhibition (GI)” value (Huh-7 [1]) is reported as “inactive”, the “growth inhibition (GI)” value (HCT-116) is reported as “inactive” and the “growth inhibition (GI)” value (MCF7) is reported as “inactive”.
